For 11 molecules, IC50 results are on record in ChEMBL document CHEMBL3243980, “Structural analogues of L-glutamic Acid gamma-(4-hydroxyanilide) and gamma-(3,4-dihydroxyanilde) as potential agents against melanoma” (1979).

The structures appear in SMILES notation.

This test concerns B16. In words: Cytotoxicity against mouse B16 cells after 48 hrs. The settings on record: B16, 48 h, read-out: ID50 (the source's name). It counts as functional. Put shortly:
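Moderately pigmented B16 murine melanoma cells grown as monolayers in McCoy's 5A medium plus 10% fetal calf serum, in exponential growth at assay. Drug added 24 h after plating, incubation continued another 48 h. Four dose levels tested in triplicate, generally 0.1–1.0 mM (0.01–0.1 mM for one compound); ID50 reported as mM, SD within ±10% of mean.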
For `N[C@@H](CCC(=O)Nc1ccc(O)cc1)C(=O)O`, the IC50 came out at 100 µM.
With `N[C@@H](CCC(=O)Nc1cccc(O)c1)C(=O)O`, the IC50 worked out at 1000 µM.
As for `N[C@@H](CCC(=O)Nc1ccc(O)c(O)c1)C(=O)O`, the IC50 worked out at 270 µM.
Turning to `COc1ccc(NC(=O)CC[C@H](N)C(=O)O)cc1`, the IC50 is greater than 1000 µM.
As to `N[C@@H](CCC(=O)Nc1ccc2c(c1)OCO2)C(=O)O`, the IC50 was greater than 1000 µM.
In the case of `N[C@@H](CCC(=O)Nc1cc(O)ccc1O)C(=O)O`, the IC50 turned out to be 51 µM.
Next, `N[C@@H](CC(=O)Nc1ccc(O)cc1)C(=O)O`: 310 µM.
As for `N[C@@H](CCC(=O)O)C(=O)Nc1ccc(O)cc1`, the figure is greater than 1000 µM; as for `NCCCC(=O)Nc1ccc(O)cc1`, greater than 1000 µM; as for `O=C(O)CCCC(=O)Nc1ccc(O)cc1`, greater than 1000 µM.
As for `O=C(CCCC(=O)Nc1ccc(O)cc1)Nc1ccc(O)cc1`, the figure is greater than 1000 µM.
